According to ChEMBL document CHEMBL1135971, “(2S,1'S,2'S,3'R)-2-(2'-carboxy-3'-methylcyclopropyl) glycine is a potent and selective metabotropic group 2 receptor agonist with anxiolytic properties” (2002):

How the values were obtained:
[1] = target: Metabotropic glutamate receptor 5 (Homo sapiens) (UniProt P41594); experiment: Phosphoinositide hydrolysis by human Metabotropic glutamate receptor 5 (mGluR5) expressed in non neuronal cells; format: cell-based
Summary of the method: (§1)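 Transfected nonneuronal cells seeded at 2.5 × 10^5 per well in glutamine-free medium for 24 h, then labeled with [3H]myo-inositol (4 µCi/mL) for 20 h. Washed in buffer with 10 mM HEPES, inositol and LiCl. Compound added and incubated 60 min at 37 °C. [3H]inositol monophosphate separated by anion exchange and counted by scintillation. Read-out: EC50 for PI hydrolysis.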

[2] = target: Metabotropic glutamate receptor 7 (Homo sapiens) (UniProt Q14831); experiment: (§2) Inhibition of c-AMP by human Metabotropic glutamate receptor 7 (mGluR7) expressed in non-neuronal cells; format: cell-based
Metabotropic glutamate receptor 7 (Homo sapiens), sequence (Q14831 whole entry): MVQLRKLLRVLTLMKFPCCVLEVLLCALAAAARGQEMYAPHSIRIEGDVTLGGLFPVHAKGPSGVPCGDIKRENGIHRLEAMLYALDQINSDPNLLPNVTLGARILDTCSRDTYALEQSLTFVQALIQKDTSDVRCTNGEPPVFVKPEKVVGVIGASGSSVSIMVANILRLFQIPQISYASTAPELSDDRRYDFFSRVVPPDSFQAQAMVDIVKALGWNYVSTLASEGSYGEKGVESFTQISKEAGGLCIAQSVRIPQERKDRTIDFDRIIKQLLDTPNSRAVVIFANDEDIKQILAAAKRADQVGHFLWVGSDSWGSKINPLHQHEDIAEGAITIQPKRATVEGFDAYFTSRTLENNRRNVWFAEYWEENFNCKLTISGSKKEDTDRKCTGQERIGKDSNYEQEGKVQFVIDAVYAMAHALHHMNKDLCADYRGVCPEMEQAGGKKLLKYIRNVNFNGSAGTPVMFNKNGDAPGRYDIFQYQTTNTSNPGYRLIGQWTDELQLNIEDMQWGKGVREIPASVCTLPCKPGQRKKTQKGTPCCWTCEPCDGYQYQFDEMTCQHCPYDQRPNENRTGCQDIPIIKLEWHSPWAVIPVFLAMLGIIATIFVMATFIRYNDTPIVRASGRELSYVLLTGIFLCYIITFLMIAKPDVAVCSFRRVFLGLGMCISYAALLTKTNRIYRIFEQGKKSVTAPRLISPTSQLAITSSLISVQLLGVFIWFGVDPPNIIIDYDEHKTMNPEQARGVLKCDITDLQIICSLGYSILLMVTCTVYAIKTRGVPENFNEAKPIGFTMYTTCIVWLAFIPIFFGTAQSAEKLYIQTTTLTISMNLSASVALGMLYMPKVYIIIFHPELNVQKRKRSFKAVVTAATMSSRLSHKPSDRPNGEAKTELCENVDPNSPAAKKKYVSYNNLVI
Summary of the method: (§3)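 Clonal nonneuronal cell lines expressing each mGlu subtype, washed in PBS with 3 mM glucose and 500 μM IBMX, preincubated 30 min at 37 °C. Compound added with forskolin (15 μM final), 20 min at 37 °C. Stopped with 6 mM EDTA and boiling. cAMP measured by [3H]cAMP SPA, with protein per well by Bradford assay. Read-out: EC50 for inhibition of forskolin-stimulated cAMP.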

[3] = target: Metabotropic glutamate receptor 2 (Homo sapiens) (UniProt Q14416); experiment: Inhibition of c-AMP by human Metabotropic glutamate receptor 2 (mGluR2) expressed in non-neuronal cells; format: cell-based; summary of the method: as §3
[4] = target: Metabotropic glutamate receptor 4 (Homo sapiens) (UniProt Q14833); experiment: (§4) Inhibition of c-AMP by human Metabotropic glutamate receptor 4 (mGluR4) expressed in non-neuronal cells; format: cell-based; summary of the method: as §3
Metabotropic glutamate receptor 4 (Homo sapiens), sequence (Q14833 whole entry): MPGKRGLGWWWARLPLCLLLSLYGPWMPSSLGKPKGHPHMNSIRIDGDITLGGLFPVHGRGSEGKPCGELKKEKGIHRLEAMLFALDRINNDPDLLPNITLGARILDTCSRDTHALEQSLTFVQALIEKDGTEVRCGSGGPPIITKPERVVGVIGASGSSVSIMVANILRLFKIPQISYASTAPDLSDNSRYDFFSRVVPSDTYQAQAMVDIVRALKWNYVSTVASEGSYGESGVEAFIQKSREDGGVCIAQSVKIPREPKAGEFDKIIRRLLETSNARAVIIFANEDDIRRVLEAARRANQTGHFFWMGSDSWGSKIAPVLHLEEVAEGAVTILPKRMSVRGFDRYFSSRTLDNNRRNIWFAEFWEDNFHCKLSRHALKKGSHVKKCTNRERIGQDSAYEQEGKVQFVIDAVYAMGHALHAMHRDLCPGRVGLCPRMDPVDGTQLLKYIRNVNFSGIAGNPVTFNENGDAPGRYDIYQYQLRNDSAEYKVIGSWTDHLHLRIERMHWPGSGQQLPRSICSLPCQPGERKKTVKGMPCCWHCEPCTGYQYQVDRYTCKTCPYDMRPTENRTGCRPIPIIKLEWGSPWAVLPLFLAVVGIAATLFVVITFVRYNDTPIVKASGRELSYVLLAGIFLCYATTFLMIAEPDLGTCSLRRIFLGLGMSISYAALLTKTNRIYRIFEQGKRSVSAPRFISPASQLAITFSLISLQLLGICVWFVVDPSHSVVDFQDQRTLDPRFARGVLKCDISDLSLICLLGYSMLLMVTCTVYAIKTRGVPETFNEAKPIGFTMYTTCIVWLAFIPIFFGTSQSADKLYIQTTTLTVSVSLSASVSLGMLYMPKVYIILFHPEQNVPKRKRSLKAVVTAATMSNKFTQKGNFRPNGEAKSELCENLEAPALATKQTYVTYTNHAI

[5] = target: Metabotropic glutamate receptor 3 (Homo sapiens) (UniProt Q14832); experiment: (§5) Inhibition of c-AMP by human Metabotropic glutamate receptor 3 (mGluR3) expressed in non-neuronal cells; format: cell-based; summary of the method: as §3
[6] = target: Metabotropic glutamate receptor 6 (Homo sapiens) (UniProt O15303); experiment: (§6) Inhibition of c-AMP by human Metabotropic glutamate receptor 6 (mGluR6) expressed in non-neuronal cells; format: cell-based; summary of the method: as §3
Metabotropic glutamate receptor 6 (Homo sapiens), sequence (O15303 whole entry): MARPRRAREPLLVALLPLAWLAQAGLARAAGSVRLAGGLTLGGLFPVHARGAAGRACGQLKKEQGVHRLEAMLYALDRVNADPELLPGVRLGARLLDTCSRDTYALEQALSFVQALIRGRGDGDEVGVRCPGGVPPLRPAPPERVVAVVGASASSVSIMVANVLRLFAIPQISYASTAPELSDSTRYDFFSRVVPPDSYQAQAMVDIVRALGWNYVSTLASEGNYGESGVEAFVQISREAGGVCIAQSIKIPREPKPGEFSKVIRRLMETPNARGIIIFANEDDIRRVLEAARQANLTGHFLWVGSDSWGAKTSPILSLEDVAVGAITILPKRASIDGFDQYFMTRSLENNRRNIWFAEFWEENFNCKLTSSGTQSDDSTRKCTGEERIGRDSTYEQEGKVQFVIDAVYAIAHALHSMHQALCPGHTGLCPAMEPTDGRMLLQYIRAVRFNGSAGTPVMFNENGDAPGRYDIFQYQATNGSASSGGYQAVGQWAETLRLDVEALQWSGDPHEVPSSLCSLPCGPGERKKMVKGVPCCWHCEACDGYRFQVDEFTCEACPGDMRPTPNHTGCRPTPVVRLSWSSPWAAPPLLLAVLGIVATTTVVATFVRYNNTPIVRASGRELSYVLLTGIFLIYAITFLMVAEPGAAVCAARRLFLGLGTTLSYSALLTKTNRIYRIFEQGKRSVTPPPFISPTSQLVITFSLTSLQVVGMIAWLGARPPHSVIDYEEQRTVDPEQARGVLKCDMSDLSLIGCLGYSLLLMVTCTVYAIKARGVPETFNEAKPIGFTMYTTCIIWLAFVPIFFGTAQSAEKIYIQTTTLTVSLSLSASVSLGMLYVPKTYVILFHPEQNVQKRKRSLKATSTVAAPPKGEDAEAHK

[7] = target: Metabotropic glutamate receptor 8 (Homo sapiens) (UniProt O00222); experiment: Inhibition of c-AMP by human Metabotropic glutamate receptor 8 (mGluR8) expressed in non-neuronal cells; format: cell-based; summary of the method: as §3
Metabotropic glutamate receptor 8 (Homo sapiens), sequence (O00222 whole entry): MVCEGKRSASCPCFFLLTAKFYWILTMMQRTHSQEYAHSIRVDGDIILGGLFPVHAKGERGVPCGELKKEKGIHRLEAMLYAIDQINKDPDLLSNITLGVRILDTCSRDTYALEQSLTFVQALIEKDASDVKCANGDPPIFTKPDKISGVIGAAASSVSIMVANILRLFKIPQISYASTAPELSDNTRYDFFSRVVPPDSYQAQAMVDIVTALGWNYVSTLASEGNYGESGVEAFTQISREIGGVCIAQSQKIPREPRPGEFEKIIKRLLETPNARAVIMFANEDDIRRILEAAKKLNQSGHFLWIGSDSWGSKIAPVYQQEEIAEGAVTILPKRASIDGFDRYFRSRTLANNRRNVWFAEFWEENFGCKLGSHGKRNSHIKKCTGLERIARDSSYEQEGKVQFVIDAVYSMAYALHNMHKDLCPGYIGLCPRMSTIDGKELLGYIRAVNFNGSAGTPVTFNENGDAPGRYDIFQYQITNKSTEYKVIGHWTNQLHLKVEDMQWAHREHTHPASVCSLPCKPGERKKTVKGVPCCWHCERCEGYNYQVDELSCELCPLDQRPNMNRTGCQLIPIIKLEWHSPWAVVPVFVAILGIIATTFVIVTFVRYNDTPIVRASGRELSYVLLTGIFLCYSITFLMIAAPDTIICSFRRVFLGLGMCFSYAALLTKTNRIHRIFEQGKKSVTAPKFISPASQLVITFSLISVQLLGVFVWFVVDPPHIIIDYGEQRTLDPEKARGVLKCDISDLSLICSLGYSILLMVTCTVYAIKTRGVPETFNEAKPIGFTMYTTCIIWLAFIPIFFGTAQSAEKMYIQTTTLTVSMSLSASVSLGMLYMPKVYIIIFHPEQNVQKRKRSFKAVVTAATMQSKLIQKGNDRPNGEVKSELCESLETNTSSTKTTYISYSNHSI

[8] = target: Metabotropic glutamate receptor 7 (Homo sapiens) (UniProt Q14831); experiment: as §2; format: cell-based; remark: listed apart in the source
Summary of the method: (§7)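 Clonal nonneuronal cell lines transfected with each mGlu receptor. Cells washed in Dulbecco's PBS with 3 mM glucose and 500 μM IBMX, preincubated 30 min at 37 °C, then washed. Compound added with forskolin (15 μM final) and incubated 20 min at 37 °C. Stopped with 6 mM EDTA plus boiling, cAMP measured by [3H]cAMP SPA and normalised to Bradford protein. EC50 for inhibition of forskolin-stimulated cAMP.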

[9] = target: Metabotropic glutamate receptor 3 (Homo sapiens) (UniProt Q14832); experiment: as §5; format: cell-based; summary of the method: as §7; remark: listed apart in the source
[10] = target: Metabotropic glutamate receptor 6 (Homo sapiens) (UniProt O15303); experiment: as §6; format: cell-based; summary of the method: as §7; remark: listed apart in the source
[11] = target: Metabotropic glutamate receptor 4 (Homo sapiens) (UniProt Q14833); experiment: as §4; format: cell-based; summary of the method: as §7; remark: listed apart in the source
[12] = target: Metabotropic glutamate receptor 5 (Homo sapiens) (UniProt P41594); experiment: Phosphoinositide hydrolysis by Metabotropic glutamate receptor 5 (mGluR5) expressed in non neuronal cells; format: cell-based; summary of the method: as §1
Rattus norvegicus = experiment: Mean effective dose that significantly blocked fear-potentiated startle(oral administration); conditions: read-out: MED
[13] = target: Metabotropic glutamate receptor 7 (Rattus norvegicus) (UniProt P35400); experiment: Inhibition of c-AMP by rat Metabotropic glutamate receptor 7 mGluR7) expressed in non-neuronal cells
Metabotropic glutamate receptor 7 (Rattus norvegicus), sequence (P35400 whole entry, looked up): as the sequence (Q14831 whole entry) above, with R5G, A27V, N454H, S488T, A520S, D578N counted along it

Metabotropic glutamate receptor 5 (Homo sapiens), sequence (P41594 21-1212 limits assumed): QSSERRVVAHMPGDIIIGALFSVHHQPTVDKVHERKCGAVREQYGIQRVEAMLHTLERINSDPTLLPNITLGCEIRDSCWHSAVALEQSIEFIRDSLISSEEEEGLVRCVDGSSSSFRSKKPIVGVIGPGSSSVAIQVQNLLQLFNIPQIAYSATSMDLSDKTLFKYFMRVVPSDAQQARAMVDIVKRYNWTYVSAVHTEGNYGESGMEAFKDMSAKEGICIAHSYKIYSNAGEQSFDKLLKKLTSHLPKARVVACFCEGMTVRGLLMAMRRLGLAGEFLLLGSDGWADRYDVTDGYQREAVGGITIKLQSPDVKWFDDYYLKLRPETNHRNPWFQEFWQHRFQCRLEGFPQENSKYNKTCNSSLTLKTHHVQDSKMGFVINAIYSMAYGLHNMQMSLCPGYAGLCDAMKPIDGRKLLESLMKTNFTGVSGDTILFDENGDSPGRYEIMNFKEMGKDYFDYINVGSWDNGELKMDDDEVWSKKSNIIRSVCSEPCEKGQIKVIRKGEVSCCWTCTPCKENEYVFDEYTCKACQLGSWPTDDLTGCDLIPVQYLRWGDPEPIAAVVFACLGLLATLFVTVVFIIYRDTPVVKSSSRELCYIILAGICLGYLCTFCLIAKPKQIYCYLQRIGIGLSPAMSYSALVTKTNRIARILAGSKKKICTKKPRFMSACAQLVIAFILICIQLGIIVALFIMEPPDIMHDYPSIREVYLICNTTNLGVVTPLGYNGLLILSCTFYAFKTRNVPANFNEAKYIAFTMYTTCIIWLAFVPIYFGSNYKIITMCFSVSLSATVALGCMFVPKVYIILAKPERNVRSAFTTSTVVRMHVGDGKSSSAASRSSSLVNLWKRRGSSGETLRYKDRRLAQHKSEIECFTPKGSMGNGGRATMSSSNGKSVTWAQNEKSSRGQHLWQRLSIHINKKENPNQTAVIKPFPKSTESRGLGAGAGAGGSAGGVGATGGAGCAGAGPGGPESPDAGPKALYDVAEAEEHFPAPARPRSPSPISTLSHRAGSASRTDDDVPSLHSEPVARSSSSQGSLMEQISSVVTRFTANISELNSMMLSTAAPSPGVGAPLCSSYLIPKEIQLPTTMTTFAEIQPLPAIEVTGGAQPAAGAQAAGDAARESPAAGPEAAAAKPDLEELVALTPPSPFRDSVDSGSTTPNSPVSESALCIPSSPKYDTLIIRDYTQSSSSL

**Q.** For `N[C@@]1(C(=O)O)CS[C@H]2[C@H](C(=O)O)[C@H]21`, which Activity [1] is on record?
**A.** The Activity was over 100 µM.

**Q.** And the Activity [2]?
**A.** Its Activity is over 100 µM.

**Q.** What about the Activity [3] of the same molecule?
**A.** The Activity was 4 nM.

**Q.** And the Activity [4]?
**A.** Its Activity is over 100 µM.

**Q.** And the Activity [5]?
**A.** Its Activity is 8 nM.

**Q.** What about the Activity [6] of the same molecule?
**A.** The Activity was 2000 nM.

**Q.** And the Activity [7]?
**A.** The Activity was 7 µM.

**Q.** What does the source list for `N[C@@]1(C(=O)O)CC[C@@H](C(=O)O)C1`?
**A.** Activity [1]: 15 µM; Activity [2]: 1000 µM; Activity [3]: 12000 nM; Activity [4]: 90 µM; Activity [5]: 860000 nM; Activity [6]: 18000 nM; Activity [7]: 45 µM

**Q.** For `N[C@]1(C(=O)O)[C@H]2[C@@H](C[C@@H]1F)[C@@H]2C(=O)O`, which Activity [1] is on record?
**A.** The Activity was over 100 µM.

**Q.** And the Activity [8]?
**A.** The Activity was over 100 µM.

**Q.** What about the Activity [9] of the same molecule?
**A.** Its Activity is 45.4 nM.

**Q.** And the Activity [10]?
**A.** Its Activity is over 100 nM.

**Q.** What about the Activity [11] of the same molecule?
**A.** Its Activity is over 100 µM.

**Q.** What about the Activity [7] of the same molecule?
**A.** Its Activity is over 100 µM.

**Q.** Which results are given for `N[C@@]1(C(=O)O)CC[C@@H]2[C@H]1[C@@]2(F)C(=O)O`?
**A.** Activity [1]: > 100 µM; Activity [2]: > 100 µM; Activity [3]: 16.6 nM; Activity [4]: > 100 µM; Activity [5]: 89 nM; Activity [6]: > 100 nM

**Q.** Which Activity [3] does the source give for `COC[C@H]1[C@H](C(=O)O)[C@H]1[C@H](N)C(=O)O` here?
**A.** The Activity was 100 nM.

**Q.** What about the Activity [12] of the same molecule?
**A.** The Activity was over 100 µM.

**Q.** `C[C@@H]1[C@H](C(=O)O)[C@H]1[C@H](N)C(=O)O` was tested. Which Activity [1] did it give?
**A.** The Activity was over 100 µM.

**Q.** And the Activity [3]?
**A.** The Activity was 188 nM.

**Q.** And the Activity [5]?
**A.** Its Activity is 2000 nM.

**Q.** What about the Activity [7] of the same molecule?
**A.** The Activity was 2.8 µM.

**Q.** What does the source list for `C[C@H]1[C@H](C(=O)O)[C@H]1[C@H](N)C(=O)O`?
**A.** Activity [1]: > 100 µM; Activity [2]: > 100 µM; Activity [3]: 8 nM; Activity [4]: > 100 µM; Activity [5]: 38 nM; Activity [6]: 1200 nM; minimal effective dose (Rattus norvegicus): 0.0003 mg/kg; Activity [7]: 1.32 µM

**Q.** `COC[C@@H]1[C@H](C(=O)O)[C@H]1[C@H](N)C(=O)O` was tested. Which Activity [1] did it give?
**A.** The Activity was over 100 µM.

**Q.** And the Activity [3]?
**A.** Its Activity is 300 nM.

**Q.** Which results are given for `N[C@@]1(C(=O)O)CC(=O)[C@@H]2[C@H]1[C@@]2(F)C(=O)O`?
**A.** Activity [1]: > 100 µM; Activity [8]: > 100 µM; Activity [9]: 2.7 nM; Activity [10]: > 100 nM; Activity [11]: > 100 µM

**Q.** For `N[C@H](C(=O)O)C1[C@@H](C(=O)O)[C@@H]1C(=O)O` (stereo not given in full), which Activity [1] is on record?
**A.** Its Activity is 389 µM.

**Q.** And the Activity [3]?
**A.** Its Activity is 300 nM.

**Q.** And the Activity [4]?
**A.** The Activity was 23 µM.

**Q.** What about the Activity [5] of the same molecule?
**A.** Its Activity is 200 nM.

**Q.** What about the Activity [13] of the same molecule?
**A.** Its Activity is 40 µM.

**Q.** What about the Activity [6] of the same molecule?
**A.** Its Activity is 40000 nM.

**Q.** And the Activity [7]?
**A.** Its Activity is 32 µM.

**Q.** `N[C@@]1(C(=O)O)CO[C@H]2[C@H](C(=O)O)[C@H]21` was tested. Which Activity [1] did it give?
**A.** Its Activity is over 100 µM.

**Q.** What about the Activity [2] of the same molecule?
**A.** Its Activity is over 100 µM.

**Q.** And the Activity [3]?
**A.** Its Activity is 3 nM.

**Q.** And the Activity [4]?
**A.** Its Activity is 21 µM.

**Q.** And the Activity [5]?
**A.** Its Activity is 5 nM.

**Q.** What about the Activity [6] of the same molecule?
**A.** The Activity was 400 nM.

**Q.** What about the Activity [7] of the same molecule?
**A.** Its Activity is 2 µM.

**Q.** For `N[C@H](C(=O)O)[C@H]1C[C@@H]1C(=O)O`, which Activity [1] is on record?
**A.** The Activity was 17 µM.

**Q.** What about the Activity [2] of the same molecule?
**A.** Its Activity is 47 µM.

**Q.** What about the Activity [3] of the same molecule?
**A.** Its Activity is 300 nM.

**Q.** And the Activity [5]?
**A.** Its Activity is 600 nM.

**Q.** And the Activity [6]?
**A.** The Activity was 600 nM.

**Q.** And the Activity [7]?
**A.** Its Activity is 0.4 µM.

**Q.** Which Activity [1] does the source give for `N[C@@]1(C(=O)O)CC[C@H]2[C@H](C(=O)O)[C@H]21` [EGLUMETAD] here?
**A.** Its Activity is over 100 µM.

**Q.** And the Activity [2]?
**A.** The Activity was over 100 µM.

**Q.** And the Activity [3]?
**A.** The Activity was 7.9 nM.

**Q.** And the Activity [4]?
**A.** The Activity was over 100 µM.

**Q.** And the Activity [5]?
**A.** Its Activity is 21 nM.

**Q.** And the Activity [6]?
**A.** The Activity was 3000 nM.

**Q.** And the minimal effective dose (Rattus norvegicus)?
**A.** Its minimal effective dose is 3 mg/kg.

**Q.** And the Activity [7]?
**A.** The Activity was 11.5 µM.

**Q.** What does the source list for `N[C@@H](CCC(=O)O)C(=O)O`?
**A.** Activity [1]: 4 µM; Activity [2]: 5400 µM; Activity [4]: 12 µM; Activity [5]: 9000 nM; Activity [6]: 20000 nM
